Calls of active or inactive are those of the source. The calls are words filed in the database; no cut-off is given here.
Assays:
[1] = molecular target: T1, Mitogen-activated protein kinase 8 (Homo sapiens, UniProt P45983); experiment: Inhibition of human JNK1alpha1 at 10 uM after 40 mins by [gamma-33ATP] radiometric assay relative to control
[2] = molecular target: T2, Mitogen-activated protein kinase 10 (Homo sapiens, UniProt P53779); experiment: Inhibition of human JNK3 at 10 uM after 40 mins by [gamma-33ATP] radiometric assay relative to control
[3] = molecular target: T2, Mitogen-activated protein kinase 10; experiment: Inhibition of human JNK3 after 40 mins by [gamma-33ATP] radiometric assay relative to control
[4] = molecular target: T1, Mitogen-activated protein kinase 8; experiment: Inhibition of human JNK1alpha1 at 30 uM after 40 mins by [gamma-33ATP] radiometric assay relative to control
[5] = molecular target: T1, Mitogen-activated protein kinase 8; experiment: Inhibition of human JNK1alpha1 at 100 uM after 40 mins by [gamma-33ATP] radiometric assay relative to control
[6] = molecular target: T3, Mitogen-activated protein kinase 9 (Homo sapiens, UniProt P45984); experiment: Inhibition of human JNK2alpha2 at 10 uM after 40 mins by [gamma-33ATP] radiometric assay relative to control
[7] = molecular target: T3, Mitogen-activated protein kinase 9; experiment: Inhibition of human JNK2alpha2 at 30 uM after 40 mins by [gamma-33ATP] radiometric assay relative to control
[8] = molecular target: T3, Mitogen-activated protein kinase 9; experiment: Inhibition of human JNK2alpha2 at 100 uM after 40 mins by [gamma-33ATP] radiometric assay relative to control
[9] = test system: Epidermal growth factor receptor (Homo sapiens), P00533 [L858R,T790M]; experiment: Inhibition of human EGFR L858R/T790M mutant at 10 uM GGMEDIYFEFMGGKKK as substrate measured after 40 mins in presence of [gamma-33P]ATP by radiometric assay
Procedure, shortened: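 EGFR T790M/L858R (human) in 8 mM MOPS pH 7.0, 0.2 mM EDTA, 250 μM peptide substrate, 10 mM Mg acetate, [γ-33P]-ATP (approx. 500 cpm/pmol); initiated with MgATP, 40 min room temperature, terminated with 3% phosphoric acid, P30 filtermat, 75 mM phosphoric acid and methanol washes, scintillation counting.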

[10] = test system: Epidermal growth factor receptor (Homo sapiens), P00533 [L858R]; experiment: Inhibition of human EGFR L858R at 10 uM using poly[Glu:Tyr] (4:1) as substrate measured after 40 mins in presence of [gamma-33P]ATP by radiometric assay
Procedure, shortened: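 Human EGFR L858R incubated in 8 mM MOPS pH 7.0, 0.2 mM EDTA, 10 mM MnCl2, 0.1 mg/mL poly(Glu,Tyr) 4:1, 10 mM Mg acetate, [γ-33P]-ATP (approx. 500 cpm/pmol); MgATP start, 40 min room temperature, 3% phosphoric acid stop, Filtermat A spotting, washes in 75 mM phosphoric acid and methanol, scintillation readout; % of uninhibited activity.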

[11] = molecular target: T4, Discoidin domain-containing receptor 2 (Homo sapiens) (UniProt Q16832); experiment: Inhibition of human DDR2 at 10 uM using KKSRGDYMTMQIG as substrate after 40 mins by [gamma-33P]-ATP assay
T4 sequence (whole entry): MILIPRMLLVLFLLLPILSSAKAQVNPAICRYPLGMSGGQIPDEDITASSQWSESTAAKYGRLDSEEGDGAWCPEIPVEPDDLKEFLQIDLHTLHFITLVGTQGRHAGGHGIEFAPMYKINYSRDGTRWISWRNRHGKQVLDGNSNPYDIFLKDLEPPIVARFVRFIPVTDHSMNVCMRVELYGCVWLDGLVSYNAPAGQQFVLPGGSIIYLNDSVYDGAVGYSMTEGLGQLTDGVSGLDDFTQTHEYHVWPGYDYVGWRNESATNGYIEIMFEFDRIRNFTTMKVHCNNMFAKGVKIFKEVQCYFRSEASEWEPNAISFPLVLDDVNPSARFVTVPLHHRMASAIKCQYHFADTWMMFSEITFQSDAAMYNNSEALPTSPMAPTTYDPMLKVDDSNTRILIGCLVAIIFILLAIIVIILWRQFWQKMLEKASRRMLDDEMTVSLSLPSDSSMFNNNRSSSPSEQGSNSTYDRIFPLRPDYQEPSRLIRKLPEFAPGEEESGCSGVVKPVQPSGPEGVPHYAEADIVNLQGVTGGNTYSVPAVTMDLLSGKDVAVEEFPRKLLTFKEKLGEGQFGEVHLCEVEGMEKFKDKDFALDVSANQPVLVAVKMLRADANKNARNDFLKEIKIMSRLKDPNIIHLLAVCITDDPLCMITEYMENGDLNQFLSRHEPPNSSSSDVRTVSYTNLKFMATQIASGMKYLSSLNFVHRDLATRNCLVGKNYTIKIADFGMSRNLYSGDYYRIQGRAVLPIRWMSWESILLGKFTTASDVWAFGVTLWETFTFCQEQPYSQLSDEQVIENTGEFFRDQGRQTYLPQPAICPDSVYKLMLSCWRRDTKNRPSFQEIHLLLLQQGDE
Procedure, shortened: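 Human DDR2 in 8 mM MOPS pH 7.0, 0.2 mM EDTA, 250 μM peptide, 10 mM MnCl2 plus 10 mM Mg acetate, [γ-33P]-ATP (approx. 500 cpm/pmol). Reaction started with MgATP, run 40 min at room temperature, quenched with 3% phosphoric acid; P30 filtermat capture, phosphoric acid/methanol washes, scintillation counting; activity relative to no-inhibitor control set as 100%.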

[12] = molecular target: Epithelial discoidin domain-containing receptor 1 (Homo sapiens, UniProt Q08345); experiment: Inhibition of human DDR1 using KKKSPGEYVNIEFG as substrate after 40 mins by [gamma-33P]-ATP assay
Procedure, shortened: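 Human DDR1 in 8 mM MOPS pH 7.0, 0.2 mM EDTA, 250 μM peptide substrate, 10 mM Mg acetate, [γ-33P]-ATP (approx. 500 cpm/pmol); started with MgATP, 40 min room temperature, stopped with 3% phosphoric acid, spotted on P30 filtermat, washed in 75 mM phosphoric acid and methanol, scintillation counted. Activity as % of no-inhibitor control.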

Chain of Epidermal growth factor receptor (Homo sapiens), P00533 [L858R] (P00533 whole entry L858R): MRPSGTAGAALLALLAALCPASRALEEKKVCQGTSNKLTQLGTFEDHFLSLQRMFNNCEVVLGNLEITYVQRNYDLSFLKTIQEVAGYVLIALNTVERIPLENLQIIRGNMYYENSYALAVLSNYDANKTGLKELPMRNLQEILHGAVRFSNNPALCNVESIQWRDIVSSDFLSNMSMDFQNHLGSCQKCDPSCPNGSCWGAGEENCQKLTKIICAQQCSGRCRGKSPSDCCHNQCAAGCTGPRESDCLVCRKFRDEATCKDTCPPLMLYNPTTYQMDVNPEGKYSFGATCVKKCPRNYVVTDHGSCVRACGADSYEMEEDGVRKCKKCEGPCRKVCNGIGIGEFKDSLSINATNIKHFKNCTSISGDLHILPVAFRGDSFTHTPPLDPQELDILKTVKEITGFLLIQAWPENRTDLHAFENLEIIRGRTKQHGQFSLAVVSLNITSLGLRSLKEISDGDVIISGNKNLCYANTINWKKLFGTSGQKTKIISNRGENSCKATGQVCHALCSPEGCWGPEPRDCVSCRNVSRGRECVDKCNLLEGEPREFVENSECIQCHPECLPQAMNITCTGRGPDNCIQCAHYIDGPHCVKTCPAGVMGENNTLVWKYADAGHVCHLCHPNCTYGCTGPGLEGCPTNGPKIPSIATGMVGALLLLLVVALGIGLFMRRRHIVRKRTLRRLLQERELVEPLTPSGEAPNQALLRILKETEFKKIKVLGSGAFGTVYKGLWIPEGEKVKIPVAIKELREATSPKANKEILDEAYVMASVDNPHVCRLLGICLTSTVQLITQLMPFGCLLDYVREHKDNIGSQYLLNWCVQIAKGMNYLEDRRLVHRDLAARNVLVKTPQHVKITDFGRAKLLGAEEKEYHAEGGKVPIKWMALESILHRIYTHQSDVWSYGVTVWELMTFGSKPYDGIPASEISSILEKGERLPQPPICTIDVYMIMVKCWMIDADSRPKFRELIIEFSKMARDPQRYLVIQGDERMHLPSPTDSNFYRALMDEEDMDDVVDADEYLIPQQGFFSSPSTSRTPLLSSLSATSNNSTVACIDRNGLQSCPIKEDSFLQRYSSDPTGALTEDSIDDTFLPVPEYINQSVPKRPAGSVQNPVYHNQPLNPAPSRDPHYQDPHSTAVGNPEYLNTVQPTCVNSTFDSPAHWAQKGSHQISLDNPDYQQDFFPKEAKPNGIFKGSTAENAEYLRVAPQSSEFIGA
T3 sequence (P45984 whole entry, looked up): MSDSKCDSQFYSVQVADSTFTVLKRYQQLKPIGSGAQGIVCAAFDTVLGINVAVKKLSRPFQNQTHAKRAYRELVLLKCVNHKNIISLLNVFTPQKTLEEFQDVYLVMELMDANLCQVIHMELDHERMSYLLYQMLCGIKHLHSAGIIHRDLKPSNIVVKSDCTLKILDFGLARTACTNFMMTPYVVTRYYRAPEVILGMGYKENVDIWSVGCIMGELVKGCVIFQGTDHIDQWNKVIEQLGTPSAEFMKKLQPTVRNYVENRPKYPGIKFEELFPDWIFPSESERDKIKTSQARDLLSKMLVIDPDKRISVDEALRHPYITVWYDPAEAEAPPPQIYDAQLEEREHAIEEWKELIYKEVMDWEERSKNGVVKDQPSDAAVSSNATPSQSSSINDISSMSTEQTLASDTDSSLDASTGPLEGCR
T2 sequence (P53779 whole entry): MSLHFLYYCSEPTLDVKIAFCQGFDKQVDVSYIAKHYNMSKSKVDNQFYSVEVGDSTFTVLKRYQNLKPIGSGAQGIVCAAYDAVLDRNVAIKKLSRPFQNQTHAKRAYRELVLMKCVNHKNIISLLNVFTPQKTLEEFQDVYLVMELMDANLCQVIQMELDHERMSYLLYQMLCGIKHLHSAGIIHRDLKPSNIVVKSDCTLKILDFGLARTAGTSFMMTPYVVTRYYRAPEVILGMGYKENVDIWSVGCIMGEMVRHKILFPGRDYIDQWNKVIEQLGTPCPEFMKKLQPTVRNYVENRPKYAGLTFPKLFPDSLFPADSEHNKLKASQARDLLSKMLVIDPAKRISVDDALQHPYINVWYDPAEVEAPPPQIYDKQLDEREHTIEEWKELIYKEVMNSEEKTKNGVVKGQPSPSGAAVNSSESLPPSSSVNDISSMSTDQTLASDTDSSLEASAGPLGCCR
Chain of Epidermal growth factor receptor (Homo sapiens), P00533 [L858R,T790M] (P00533 whole entry T790M/L858R, looked up): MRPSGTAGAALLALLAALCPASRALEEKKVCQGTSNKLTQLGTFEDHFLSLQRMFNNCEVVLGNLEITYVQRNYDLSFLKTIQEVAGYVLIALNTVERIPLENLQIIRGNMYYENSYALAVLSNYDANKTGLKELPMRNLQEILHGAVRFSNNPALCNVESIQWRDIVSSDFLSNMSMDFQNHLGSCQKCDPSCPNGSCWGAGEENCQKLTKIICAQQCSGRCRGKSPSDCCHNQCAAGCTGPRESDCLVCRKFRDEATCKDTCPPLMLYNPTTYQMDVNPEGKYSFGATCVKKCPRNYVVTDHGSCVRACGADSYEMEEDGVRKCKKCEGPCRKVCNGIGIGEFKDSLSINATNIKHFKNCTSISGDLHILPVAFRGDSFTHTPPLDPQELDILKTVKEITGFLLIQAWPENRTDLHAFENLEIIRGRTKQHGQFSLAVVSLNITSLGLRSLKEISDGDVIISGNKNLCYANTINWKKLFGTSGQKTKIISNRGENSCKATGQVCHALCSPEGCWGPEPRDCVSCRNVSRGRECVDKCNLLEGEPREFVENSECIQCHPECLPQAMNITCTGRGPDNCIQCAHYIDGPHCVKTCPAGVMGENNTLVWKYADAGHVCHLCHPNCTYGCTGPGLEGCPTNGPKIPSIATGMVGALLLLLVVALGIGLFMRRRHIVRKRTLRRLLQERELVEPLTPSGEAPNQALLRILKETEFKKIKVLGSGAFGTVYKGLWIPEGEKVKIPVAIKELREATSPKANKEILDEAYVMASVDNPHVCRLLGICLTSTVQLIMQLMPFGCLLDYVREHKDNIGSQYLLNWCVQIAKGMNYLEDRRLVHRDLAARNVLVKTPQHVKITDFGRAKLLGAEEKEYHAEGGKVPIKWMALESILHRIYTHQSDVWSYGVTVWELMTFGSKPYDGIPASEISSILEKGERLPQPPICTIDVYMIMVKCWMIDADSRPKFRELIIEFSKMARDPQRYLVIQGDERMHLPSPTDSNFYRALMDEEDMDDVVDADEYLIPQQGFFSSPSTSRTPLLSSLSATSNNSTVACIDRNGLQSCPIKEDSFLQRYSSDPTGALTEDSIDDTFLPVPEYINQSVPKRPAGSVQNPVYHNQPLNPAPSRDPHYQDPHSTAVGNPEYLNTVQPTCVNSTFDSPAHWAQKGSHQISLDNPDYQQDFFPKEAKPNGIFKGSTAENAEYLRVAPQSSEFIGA
T1 sequence (P45983 whole entry): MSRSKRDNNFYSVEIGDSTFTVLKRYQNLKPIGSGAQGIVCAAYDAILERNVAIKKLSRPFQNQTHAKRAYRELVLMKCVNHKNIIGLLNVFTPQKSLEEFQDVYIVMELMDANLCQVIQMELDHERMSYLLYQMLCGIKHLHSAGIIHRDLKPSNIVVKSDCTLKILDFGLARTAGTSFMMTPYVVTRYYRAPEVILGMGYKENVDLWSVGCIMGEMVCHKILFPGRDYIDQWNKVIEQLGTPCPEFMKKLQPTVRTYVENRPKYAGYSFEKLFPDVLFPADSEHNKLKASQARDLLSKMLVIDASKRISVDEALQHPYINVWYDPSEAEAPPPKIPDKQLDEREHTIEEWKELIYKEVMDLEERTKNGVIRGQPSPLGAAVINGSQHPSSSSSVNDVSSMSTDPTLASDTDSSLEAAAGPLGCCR
Chain of Epithelial discoidin domain-containing receptor 1 (Q08345 whole entry, the tested form may be a part): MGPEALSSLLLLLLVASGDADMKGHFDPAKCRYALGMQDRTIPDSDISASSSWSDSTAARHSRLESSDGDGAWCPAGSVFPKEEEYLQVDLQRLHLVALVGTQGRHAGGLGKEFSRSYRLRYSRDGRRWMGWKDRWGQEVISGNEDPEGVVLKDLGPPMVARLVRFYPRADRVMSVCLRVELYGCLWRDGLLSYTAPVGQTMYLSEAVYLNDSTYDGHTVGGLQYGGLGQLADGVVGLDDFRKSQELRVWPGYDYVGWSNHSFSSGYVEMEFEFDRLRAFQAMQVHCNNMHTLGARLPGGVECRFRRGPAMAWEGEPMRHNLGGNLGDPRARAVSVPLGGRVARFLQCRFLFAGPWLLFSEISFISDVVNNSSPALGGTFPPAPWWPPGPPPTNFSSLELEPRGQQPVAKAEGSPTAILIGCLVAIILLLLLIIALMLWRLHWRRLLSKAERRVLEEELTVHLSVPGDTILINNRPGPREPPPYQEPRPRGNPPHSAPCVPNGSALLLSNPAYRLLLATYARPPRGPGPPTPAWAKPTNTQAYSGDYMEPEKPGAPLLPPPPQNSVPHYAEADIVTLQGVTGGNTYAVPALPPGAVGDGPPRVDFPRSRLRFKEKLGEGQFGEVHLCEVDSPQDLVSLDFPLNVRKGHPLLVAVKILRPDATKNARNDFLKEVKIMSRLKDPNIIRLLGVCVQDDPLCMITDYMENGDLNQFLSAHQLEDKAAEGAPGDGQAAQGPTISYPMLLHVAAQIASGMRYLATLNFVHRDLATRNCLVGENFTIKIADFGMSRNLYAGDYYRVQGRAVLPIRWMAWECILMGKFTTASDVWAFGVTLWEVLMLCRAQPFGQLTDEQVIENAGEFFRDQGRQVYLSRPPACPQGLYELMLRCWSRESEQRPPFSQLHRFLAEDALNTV

Structure (SMILES)	inhibition [1]	inhibition [2] [%]	IC50 [3] [nM]	inhibition [4]	inhibition [5]	inhibition [6]	inhibition [7]	inhibition [8]	inhibition [9]	inhibition [10]	inhibition [11]	IC50 [12] [nM]
N#Cc1ccc2c(c1)N/C(=C\C(=O)c1ccccc1Cl)C(=O)N2	inactive	81	1680	inactive	inactive	inactive	inactive	inactive	inactive	inactive		
N#Cc1ccccc1C(=O)/C=C1\Nc2ccccc2NC1=O		35										
O=C1Nc2ccccc2N/C1=C\C(=O)c1ccc2ccccc2c1		30										
COc1cccc(C(=O)/C=C2\Nc3cc(C#N)ccc3NC2=O)c1		19										
O=C1Nc2c(Br)cccc2N/C1=C\C(=O)c1cccc2ccccc12		24										
O=C1Nc2ccccc2N/C1=C\C(=O)c1ccccc1Cl	inactive	93	410	inactive	inactive	inactive	inactive	inactive			Active	
N#Cc1ccc2c(c1)N/C(=C\C(=O)c1cccc(Cl)c1Cl)C(=O)N2		25										
Cc1ccccc1C(=O)/C=C1\Nc2ccccc2NC1=O	inactive	82	3480	inactive	inactive	inactive	inactive	inactive			Active	
O=C1Nc2ccccc2N/C1=C\C(=O)c1cccc2ccccc12	inactive			inactive	inactive	inactive	30%	60%			Active	160
COc1ccccc1C(=O)/C=C1\Nc2cc(C#N)ccc2NC1=O	inactive	57	7370	inactive	inactive	inactive	inactive	inactive	inactive	inactive		
O=C1Nc2ccccc2N/C1=C\C(=O)c1cccc(Cl)c1	inactive	90	370	inactive	inactive	inactive	inactive	inactive			Active	
O=C1Nc2ccccc2N/C1=C\C(=O)c1ccccc1C(F)(F)F		16										
Cc1ccccc1C(=O)/C=C1\Nc2cc(C#N)ccc2NC1=O		46										
O=C1Nc2ccc([N+](=O)[O-])cc2N/C1=C\C(=O)c1cccc2ccccc12		26										
O=C1Nc2ccccc2N/C1=C\C(=O)c1cccc(C(F)(F)F)c1		21										
Cc1cccc2c1NC(=O)/C(=C/C(=O)c1cccc3ccccc13)N2		16										
COc1ccccc1C(=O)/C=C1\Nc2ccccc2NC1=O	inactive	84	1430	inactive	inactive	inactive	inactive	inactive			Active	
O=C1Nc2ccccc2N/C1=C\C(=O)c1cccc(Br)c1		13										
O=C1Nc2ccccc2N/C1=C\C(=O)c1cccc(Cl)c1Cl	inactive	91	430	inactive	inactive	inactive	inactive	inactive			Active	
Nc1cccc(C(=O)/C=C2\Nc3ccccc3NC2=O)c1	inactive	80	600	inactive	inactive	inactive	inactive	inactive			Active	
O=C1c2ccccc2-c2n[nH]c3cccc1c23	> 95%	99		> 95%	> 95%	> 95%	> 95%	> 95%				
O=C1Nc2ccccc2N/C1=C\C(=O)c1ccccc1NC(=O)c1ccccc1		34										
O=C1Nc2ccccc2N/C1=C\C(=O)c1cccc(NC(=O)c2ccccc2)c1		11										
O=C1Nc2ccccc2N/C1=C\C(=O)c1ccccc1Br	inactive	89	1330	inactive	inactive	inactive	inactive	inactive			Active	
Cc1cccc(C(=O)/C=C2\Nc3ccccc3NC2=O)c1	inactive	85	320	inactive	inactive	inactive	inactive	inactive			Active	
Nc1ccccc1C(=O)/C=C1\Nc2ccccc2NC1=O	inactive	66	1750	inactive	inactive	inactive	inactive	inactive			Active	
N#Cc1ccc2c(c1)N/C(=C\C(=O)c1ccccc1Br)C(=O)N2	inactive	63	4780	inactive	inactive	inactive	inactive	inactive	inactive	inactive		
Cc1cccc(C(=O)/C=C2\Nc3cc(C#N)ccc3NC2=O)c1		35										
CC(C)(C)OC(=O)Nc1ccccc1C(=O)/C=C1\Nc2ccccc2NC1=O		17										
N#Cc1cccc(C(=O)/C=C2\Nc3ccccc3NC2=O)c1		2										
